{"source": "ChEMBL document CHEMBL1154804", "about": "“Diterpenes, sesquiterpenes, and a sesquiterpene-coumarin conjugate from Jatropha integerrima” (J Nat Prod, 2009)", "key": {"[1]": {"tested_on": "Mycobacterium tuberculosis", "experiment": "Antitubercular activity against Mycobacterium tuberculosis H37Ra at 200 ug/ml after 4 days by microplate alamar blue assay", "type": "functional, organism-based", "outline": "(§1)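 M. tuberculosis H37Ra tested in an Alamar Blue microplate assay. Values are given as MIC in µg/mL. The highest level tested was 200 µg/mL.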"}, "Plasmodium falciparum [2]": {"tested_on": "Plasmodium falciparum", "experiment": "Antiplasmodial activity against multidrug-resistant Plasmodium falciparum K1 assessed as [3H]hypoxanthine incorporation at 10 ug/ml after 24 hrs by microtiter plate scintillation counting", "type": "functional, organism-based", "outline": "(§2)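 K1 multidrug-resistant P. falciparum kept in continuous culture (Trager–Jensen). In vitro activity measured by a microculture radioisotope technique (Desjardins method). The highest level tested was 10 µg/mL.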"}, "Vero [3]": {"tested_on": "Vero", "experiment": "Cytotoxicity against african green monkey Vero cells at 50 ug/ml by sulforhodamine B assay", "type": "cell-based", "conditions": "chlorocebus sabaeus", "outline": "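African green monkey kidney fibroblasts (Vero) exposed to test material at 50 µg/mL; cell growth read by a colorimetric method (Skehan and coworkers).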"}, "[4]": {"tested_on": "Mycobacterium tuberculosis", "experiment": "Antitubercular activity against Mycobacterium tuberculosis H37Ra after 4 days by microplate alamar blue assay", "type": "functional", "conditions": "96 h", "outline": "as §1"}, "Plasmodium falciparum [5]": {"tested_on": "Plasmodium falciparum", "experiment": "Antiplasmodial activity against multidrug-resistant Plasmodium falciparum K1 assessed as [3H]hypoxanthine incorporation after 24 hrs by microtiter plate scintillation counting", "type": "functional, organism-based", "outline": "as §2"}, "Vero [6]": {"tested_on": "Vero", "experiment": "Cytotoxicity against african green monkey Vero cells by sulforhodamine B assay", "type": "cell-based", "conditions": "chlorocebus sabaeus", "outline": "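Vero cells were described as African green monkey kidney fibroblasts. Read-out was by the colorimetric method of Skehan and coworkers. Compounds were tested up to 50 µg/mL.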"}}, "note": "Calls of active or inactive are those of the source. The calls are words filed in the database; no cut-off is given here."}
{"smiles": "C=C1CC[C@@H]2[C@H](c3c(C)c(O)c4c(c31)C(=O)[C@H](C)C4)C2(C)C", "note": "[JATROPHOLONE B]", "values": [{"measurement": "Activity", "setting": "[1]", "value": "inactive"}, {"measurement": "Activity", "setting": "Plasmodium falciparum [2]", "value": "inactive"}, {"measurement": "Activity", "setting": "Vero [3]", "value": "Non-toxic"}]}
{"smiles": "NNC(=O)c1ccncc1", "note": "[ISONIAZID]", "values": [{"measurement": "MIC", "setting": "[4]", "value": 0.1, "unit": "µg/mL"}]}
{"smiles": "C[C@H]1[C@@H](O)O[C@@H]2O[C@@]3(C)CC[C@H]4[C@H](C)CC[C@@H]1[C@@]24OO3", "note": "[ARTENIMOL]", "values": [{"measurement": "IC50", "setting": "Plasmodium falciparum [5]", "value": 4, "unit": "nM"}]}
{"smiles": "Cc1c2ccncc2c(C)c2c1[nH]c1ccccc12", "note": "[ELLIPTECINE]", "values": [{"measurement": "IC50", "setting": "Vero [6]", "value": 0.7, "unit": "µg/mL"}]}
{"smiles": "C=C(C)[C@@H]1CC[C@]23CO[C@@]4(OO2)C2=C(C(=O)C(C)=C[C@@H]1[C@@H]23)[C@H](O)[C@H]4C", "note": "[CANIOJANE]", "values": [{"measurement": "IC50", "setting": "Vero [6]", "value": 12.9, "unit": "µg/mL"}, {"measurement": "IC50", "setting": "Plasmodium falciparum [5]", "value": 3.3, "unit": "µg/mL"}, {"measurement": "MIC", "setting": "[4]", "value": 25, "unit": "µg/mL"}]}
{"smiles": "C=C1CC[C@@H]2[C@H](c3c(C)c(O)c4c(c31)C(=O)[C@](C)(O)C4)C2(C)C", "values": [{"measurement": "Activity", "setting": "[1]", "value": "inactive"}, {"measurement": "Activity", "setting": "Vero [3]", "value": "Non-toxic"}, {"measurement": "IC50", "setting": "Plasmodium falciparum [5]", "value": 4.1, "unit": "µg/mL"}]}
{"smiles": "NC[C@H]1O[C@H](O[C@H]2[C@H](O)[C@@H](O[C@H]3O[C@H](CO)[C@@H](O)[C@H](N)[C@H]3O)[C@H](N)C[C@@H]2N)[C@H](O)[C@@H](O)[C@@H]1O", "note": "[KANAMYCIN]", "values": [{"measurement": "MIC", "setting": "[4]", "value": 2.5, "unit": "µg/mL"}]}
{"smiles": "C=C1CC[C@@H]2[C@H](c3c(C)c(O)c4c(c31)C(=O)[C@@H](C)C4)C2(C)C", "note": "[JATROPHOLONE A]", "values": [{"measurement": "Activity", "setting": "[1]", "value": "inactive"}, {"measurement": "Activity", "setting": "Vero [3]", "value": "Non-toxic"}, {"measurement": "IC50", "setting": "Plasmodium falciparum [5]", "value": 5.4, "unit": "µg/mL"}]}
{"smiles": "C=C1CC[C@@H]2[C@H](c3c(C)c(O)c4c(c31)C(=O)[C@@](C)(O)C4)C2(C)C", "values": [{"measurement": "IC50", "setting": "Vero [6]", "value": 49.4, "unit": "µg/mL"}, {"measurement": "Activity", "setting": "[1]", "value": "inactive"}, {"measurement": "Activity", "setting": "Plasmodium falciparum [2]", "value": "inactive"}]}
